Where “and” joins values, the source holds several entries; their conditions need not be identical. Identical values can stand only once. Marks after values point to notes of the source that are not given here.
What was measured:
TNF-α = assay: LPS-induced TNF-α production inhibition in mice; format: in vivo, mice (BALB/c); settings: for TNF-α inhibition: LPS-induced TNF-α production in mice, plasma ELISA, mean±SEM, n=6; for ID50: LPS-induced TNF-α release in mice
[1] = test system: gastric mucosa (ulcerogenic potential); assay: ulcerogenic test; format: in vivo; settings: rats, oral dose of 30 mg/kg, mean±SEM, n=6
p38α MAPK = p38α MAPK (Homo sapiens, UniProt Q16539); assay: p38α MAPK assay; format: biochemical
[2] = test system: carrageenan-induced rat paw edema; assay: carrageenan-induced rat paw edema anti-inflammatory activity; format: in vivo, albino rats of Wistar strain; settings: for inhibition in vivo at 10 mg/kg: Rattus norvegicus, po, 4 h, read-out: Inhibition (anti-inflammatory activity), rat, oral dose 10 mg/kg body weight, after 4h; for Inhibition (anti-inflammatory activity) / Increase in paw edema / Activity relative to diclofenac sodium: rat; for Inhibition (anti-inflammatory activity) / Increase in paw edema: oral dose 10 mg/kg body weight; for Inhibition (anti-inflammatory activity): after 4h, 10 mg/kg; for Increase in paw edema: mean±SEM, n=6; for Activity relative to diclofenac sodium: oral dose 10 mg/kg, diclofenac sodium = 100
Summary of the method: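 Wistar rats of either sex, 180–200 g, kept at 25 ± 2 °C, 50 ± 5% relative humidity and a 12 h light/dark cycle, with free food and water until testing. Paw edema after carrageenan was measured by digital plethysmometer. Six animals per group. Groups were compared by Student's t-test, with P < 0.05 taken as significant.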

gastric mucosal tissue = assay: lipid peroxidation in the gastric mucosa; format: in vivo; settings: rats, mean±SEM
[3] = DPPH free radical scavenging antioxidant assay; settings: 517 nm, 1 mmol/L concentration

p38α MAPK, sequence (Q16539 whole entry): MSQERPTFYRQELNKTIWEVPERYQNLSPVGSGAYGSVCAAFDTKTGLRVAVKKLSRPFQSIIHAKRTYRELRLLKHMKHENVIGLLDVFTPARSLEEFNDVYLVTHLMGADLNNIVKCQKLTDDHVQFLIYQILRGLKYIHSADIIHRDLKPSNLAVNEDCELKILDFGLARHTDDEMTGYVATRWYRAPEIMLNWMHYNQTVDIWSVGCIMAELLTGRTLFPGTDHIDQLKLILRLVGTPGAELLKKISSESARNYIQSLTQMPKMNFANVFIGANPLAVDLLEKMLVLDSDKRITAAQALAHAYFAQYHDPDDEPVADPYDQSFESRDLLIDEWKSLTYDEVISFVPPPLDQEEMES

SMILES | TNF-α inhibition (TNF-α) | ID50 (TNF-α) | Severity index [1] | IC50 (p38α MAPK) | inhibition in vivo at 10 mg/kg [2] | Inhibition (anti-inflammatory activity) [2] | Increase in paw edema [2] | Activity relative to diclofenac sodium [2] | Lipid peroxidation (gastric mucosal tissue; n=6) | percentage antioxidant activity [3] | Lipid peroxidation (gastric mucosal tissue; n=6, listed as diclofenac sodium)
NC(=O)Nc1ccc(-c2cc(-c3ccc(OCc4ccccc4)cc3)n(-c3ccccc3Cl)n2)cc1 [Compound 3a, 1-[4-[5-(4-(Benzyloxy)phenyl)-1-(2-chlorophenyl)-1H-pyrazol-3-yl]phenyl]urea] | 60.87±2.65 ^b % | 19.98 mg/kg | 0.67±0.25 ^b | 39 ± 40 nM | 76.2% | 76.19 ^b % | 0.40 ± 0.08 mL | 93.23 | 5.47±0.44 ^b nmol MDA/100 mg tissue |  | 
NC(=O)Nc1ccc(-c2cc(-c3ccc(OCc4ccccc4)cc3)n(-c3ccc(Cl)c(Cl)c3)n2)cc1 [Compound 3d, 1-[4-[5-(4-(Benzyloxy)phenyl)-1-(3,4-dichlorophenyl)-1H-pyrazol-3-yl]phenyl]urea] | 52.60±2.16% |  | 1.08±0.37 ^b | 79 nM | 62.2% |  | 0.64 ± 0.05 mL | 76.17 |  |  | 
C[S+]([O-])c1ccc(-c2nc(-c3ccncc3)c(-c3ccc(F)cc3)[nH]2)cc1 (stereo not shown) [SB 203580, reference compound] | 52.11±1.08 ^b % | 28.40 mg/kg and 28.40 ^b mg/kg |  |  |  |  |  |  |  |  | 
NC(=O)Nc1ccc(-c2cc(-c3ccc(OCc4ccccc4)cc3)n(-c3ccc(Cl)cc3)n2)cc1 [Compound 3c, 1-[4-[5-(4-(Benzyloxy)phenyl)-1-(4-chlorophenyl)-1H-pyrazol-3-yl]phenyl]urea] | 62.56±0.24% | 9.67 mg/kg and 9.67 ^b mg/kg |  |  | 80.9% | 80.93 ^b % | 0.32 ± 0.06 mL | 99.03 | 5.12±0.55 ^b nmol MDA/100 mg tissue | 75.06% | 
Cc1ccc(-n2nc(-c3ccc(NC(N)=O)cc3)cc2-c2ccc(OCc3ccccc3)cc2)cc1 [Compound 3l, 1-[4-[5-(4-(Benzyloxy)phenyl)-1-(4-methylphenyl)-1H-pyrazol-3-yl]phenyl]urea] |  |  |  | 169 ± 70 nM |  |  |  |  |  |  | 
COc1ccc(O)c(C(C)(C)C)c1 [BHA, butylated hydroxy anisole, reference compound] |  |  |  |  |  |  |  |  |  | 71.53% | 
COc1ccccc1-n1nc(-c2ccc(NC(N)=O)cc2)cc1-c1ccc(OCc2ccccc2)cc1 [Compound 3n, 1-[4-[5-(4-(Benzyloxy)phenyl)-1-(2-methoxyphenyl)-1H-pyrazol-3-yl]phenyl]urea] |  |  |  | 206 ± 370 nM |  |  |  |  |  | did not exhibit any significant antioxidant activity | 
Cc1cccc(C)c1-n1nc(-c2ccc(NC(N)=O)cc2)cc1-c1ccc(OCc2ccccc2)cc1 [Compound 3m, 1-[4-[5-(4-(Benzyloxy)phenyl)-1-(2,6-dimethylphenyl)-1H-pyrazol-3-yl]phenyl]urea] |  |  |  | 270 nM |  |  |  |  |  |  | 
NC(=O)Nc1ccc(-c2cc(-c3ccc(OCc4ccccc4)cc3)n(-c3ccc([N+](=O)[O-])cc3)n2)cc1 [Compound 3h, 1-[4-[5-(4-(Benzyloxy)phenyl)-1-(4-nitrophenyl)-1H-pyrazol-3-yl]phenyl]urea] | 52.76±2.08% |  | 0.91±0.20 | 67 nM | 68.4% |  | 0.53 ± 0.12 mL | 83.67 |  |  | 
O=C(O)Cc1ccccc1Nc1c(Cl)cccc1Cl [Diclofenac sodium, diclofenac sodium, reference compound] |  |  | 1.83±0.27 |  | 81.6% |  | 0.31 ± 0.13 mL | 100 | 6.52±0.42 nmol MDA/100 mg tissue |  | 6.52 ± 0.42 nmol MDA/100 mg tissue
Cc1ccccc1-n1nc(-c2ccc(NC(N)=O)cc2)cc1-c1ccc(OCc2ccccc2)cc1 [Compound 3j, 1-[4-[5-(4-(Benzyloxy)phenyl)-1-(2-methylphenyl)-1H-pyrazol-3-yl]phenyl]urea] |  |  |  | 123 nM |  |  |  |  |  | did not exhibit any significant antioxidant activity | 
Cc1cccc(-n2nc(-c3ccc(NC(N)=O)cc3)cc2-c2ccc(OCc3ccccc3)cc2)c1 [Compound 3k, 1-[4-[5-(4-(Benzyloxy)phenyl)-1-(3-methylphenyl)-1H-pyrazol-3-yl]phenyl]urea] |  |  |  | 210 ± 110 nM |  |  |  |  |  |  | 
NC(=O)Nc1ccc(-c2cc(-c3ccc(OCc4ccccc4)cc3)n(-c3ccc([N+](=O)[O-])cc3[N+](=O)[O-])n2)cc1 [Compound 3i, 1-[4-[5-(4-(Benzyloxy)phenyl)-1-(2,4-dinitrophenyl)-1H-pyrazol-3-yl]phenyl]urea] |  |  |  | 112 ± 40 nM |  |  |  |  |  |  | 
NC(=O)Nc1ccc(-c2cc(-c3ccc(OCc4ccccc4)cc3)n(-c3ccc(F)cc3)n2)cc1 [Compound 3e, 1-[4-[5-(4-(benzyloxy)phenyl)-1-(4-fluorophenyl)-1H-pyrazol-3-yl]phenyl]urea] | 57.34±3.05% |  | 0.83±0.22 | 48 ± 10 nM | 72.3% |  | 0.47 ± 0.16 mL | 88.50 | 6.08±0.15 nmol MDA/100 mg tissue |  | 
NC(=O)Nc1ccc(-c2cc(-c3ccc(OCc4ccccc4)cc3)n(-c3cccc(Cl)c3)n2)cc1 [Compound 3b, 1-[4-[5-(4-(Benzyloxy)phenyl)-1-(3-chlorophenyl)-1H-pyrazol-3-yl]phenyl]urea] | 62.45±0.07 ^b % | 11.32 mg/kg and 11.32 ^b mg/kg |  |  | 78.1% | 78.06 ^b % | 0.37 ± 0.20 mL | 95.52 | 5.19±0.48 ^b nmol MDA/100 mg tissue |  | 
COc1ccc(-n2nc(-c3ccc(NC(N)=O)cc3)cc2-c2ccc(OCc3ccccc3)cc2)cc1 [Compound 3o, 1-[4-[5-(4-(Benzyloxy)phenyl)-1-(4-methoxyphenyl)-1H-pyrazol-3-yl]phenyl]urea] |  |  |  | 170 nM |  |  |  |  |  | did not exhibit any significant antioxidant activity | 
NC(=O)Nc1ccc(-c2cc(-c3ccc(OCc4ccccc4)cc3)n(-c3ccc(Br)cc3)n2)cc1 [Compound 3g, 1-[4-[5-(4-(Benzyloxy)phenyl)-1-(4-bromophenyl)-1H-pyrazol-3-yl]phenyl]urea] | 58.13±0.28% |  | 0.75±0.27 |  | 74% | 74.01 ^b % | 0.44 ± 0.06 mL | 90.56 | 6.02±0.17 ^a nmol MDA/100 mg tissue |  | 
NC(=O)Nc1ccc(-c2cc(-c3ccc(OCc4ccccc4)cc3)n(-c3ccc(F)c(Cl)c3)n2)cc1 [Compound 3f, 1-[4-[5-(4-(Benzyloxy)phenyl)-1-(3-chloro-4-fluorophenyl)-1H-pyrazol-3-yl]phenyl] urea] |  |  |  | 110 ± 170 nM |  |  |  |  |  |  | 

Reference: article PMC5343109 (Acta Pharmaceutica Sinica. B, 2016)
